Bioassay records: PubChem, several laboratories
NLRP3 yeast inh: NALP3 inhibition in yeast; 0.39% of 330,000 active; inhibition, % at 10 µM; Yeast reconstituted NLRP3/ASC/caspase-1, beta-gal luminescence, 24 h;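 active = inhibition of 50% or more; inactive = inhibition below 50%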;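 also: plate controls were induced DMSO wells for no effect and uninduced yeast grown without galactose for full effect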
MC4R ag barr: human MC4R agonism via beta-arrestin | P32245 | U2OS MC4R beta-arrestin complementation, luminescence; percent of melanotan II response, DMSO zero | activation, % at 8.9 µM | 0.98% of 360,000 active | AID 540308;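 active = activation above a per-plate cutoff, the mean activation of sample wells on that plate plus 3 SD, cut at about 8% in these data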
Target sequence (P32245 whole entry, looked up): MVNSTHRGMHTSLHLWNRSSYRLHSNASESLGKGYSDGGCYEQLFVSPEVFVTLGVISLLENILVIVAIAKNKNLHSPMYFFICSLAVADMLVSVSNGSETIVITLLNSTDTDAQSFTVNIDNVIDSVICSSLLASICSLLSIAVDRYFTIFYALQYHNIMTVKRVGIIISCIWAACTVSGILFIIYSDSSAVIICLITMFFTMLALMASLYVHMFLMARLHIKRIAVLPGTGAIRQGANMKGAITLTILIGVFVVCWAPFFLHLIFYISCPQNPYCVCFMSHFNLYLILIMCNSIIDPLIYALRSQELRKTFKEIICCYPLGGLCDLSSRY
MC4R antag cAMP: blocks human MC4R cAMP signaling; 0.48% of 360,000 active; inhibition, % at 6.5 µM; MC4R-expressing cells, MTII-stimulated cAMP, LANCE TR-FRET;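 active = inhibition above its plate's cutoff, the mean of tested wells on that plate plus 3 SD, cut at about 29% in these data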;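 also: 0% = Melanotan II alone and 100% = Melanotan II plus saturating MCL0020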
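Material: U2OS-MC4R stable cell line | Reagent: Melanotan II challenge after compound preincubation | Doses: One concentration, 6.5 µM nominal | Incubation: 30-min compound preincubation, 1-h Melanotan II challenge, 1-h detection, room temperature | Signal: TR-FRET cAMP assay | Replicates: One well per compound, no replicates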
NALP1 yeast inh: blocks the NALP1 inflammasome reconstituted in yeast; S. cerevisiae NALP1/ASC/caspase-1 growth, X-gal OD620, 72 h; inhibition, % at 10 µM; 0.61% of 280,000 active; in the data active = inhibition mostly above about 24%, no sharp cut-off; inactive = mostly below about 32%
Tb MetRS inh: Trypanosoma brucei MetRS inhibition. 0.4% of 360,000 active. inhibition, % at 11.9 µM. AID 624268. purified T. brucei MetRS, ATP depletion, Kinase-Glo luminescence;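 active = inhibition above a per-plate cutoff of the control wells' mean inhibition plus 3 SD, cut at about 5.5% in these data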;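 also: 0% = DMSO wells median and 100% = median of wells with control inhibitor compound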
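Material – parasite MetRS enzyme · Medium – HEPES-MgCl2-KCl buffer plus DTT, spermine, BSA, pyrophosphatase · Reagent – ATP, methionine and E. coli bulk tRNA substrates · Times – 15 min enzyme-compound preincubation, 2 h reaction, 10 min detection, 25 °C · Measured by – luminescence of leftover ATP · Evaluation – percent inhibition relative to median high and low control wells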
A1 inh: inhibitors of the anti-apoptotic protein A1, read as caspase activation. MEF A1-2A-BIM cells, Caspase-Glo 3/7 luminescence, 3 h; percent of clofoctol response, vehicle zero. caspase activation, % (test concentration not listed). 0.066% of 330,000 active;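 active = over half of replicate activation scores above 10%, or exactly half above 10 with the replicate mean above 10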
* marks the source's active call; other numbers are inactive results; ? = inconclusive; / = not tested or not shown. The list is not random: actives were taken first. Their share in the collection is about 2.5%.

SMILES | NLRP3 yeast inh | MC4R ag barr | MC4R antag cAMP | NALP1 yeast inh | Tb MetRS inh | A1 inh
O=C(COC(=O)CCC1CCCC1)Nc1cccc(S(=O)(=O)N2CCOCC2)c1 | 0 | 0 | 2 | / | 0 | 1
CCCCCCCCCC(=O)N[C@H](CN1CCOCC1)[C@H](O)c1ccccc1 | 14 | 1 | 12 | / | -1 | 0
O=C(CN(Cc1ccccc1)S(=O)(=O)c1ccccc1)N/N=C/c1ccc2c(c1)OCO2 | 2 | 4 | 10 | -5 | -1 | -1
Cc1noc(C)c1C(=O)OCC(=O)Nc1ncc(Cl)c(C)c1Cl | 12 | 0 | 4 | / | 0 | 0
CCN1CCN(CC(=O)N2N=C(c3ccc(OC)cc3)CC2c2ccc(OC)cc2)C(=O)C1=O (centres undefined) | -4 | -2 | -4 | 20* | 0 | 0
COc1ccc2c(c1)c(N=NC(N)=S)c(O)n2CC(=O)c1ccccc1 | 19 | 12* | -1 | 6 | -1 | 2
COc1ccc(CCNCc2ccc(OCc3ccccc3)cc2)cc1 | 47 | 2 | 5 | 45* | -1 | -1
c1ccc(CSc2nnc(NC3=NCCCCC3)s2)cc1 | 30 | -1 | 4 | 10 | 0 | -1
C=CC(C)(O)CCCC(C)CCCC(C)CCCC(C)C (centres undefined) | 6 | -1 | 1 | / | 0 | 1
CC(=O)Nc1cc(-c2cccc(C(=O)N(C)C)c2)cn2c(-c3ccccc3)cnc12 | / | 1 | 14 | / | 0 | /
O=C(NC1=NCCS1)c1ccc(Cl)c(S(=O)(=O)N2CCCCC2)c1 | 9 | -3 | 3 | 1 | 0 | ?
Cc1cc(C)n2nc(N)c(N=Nc3ccc4c(c3)OCO4)c2n1 | 16 | 8.6* | -16 | 4 | -1 | -9
O=C(/C=C/c1cccc(Cl)c1)c1ccc([N+](=O)[O-])o1 | 43 | -4 | 34* | / | 0 | 3
CC1(C)Cc2nc3sc4c(NCCO)ncnc4c3cc2CS1 | 6 | -1 | -29 | 31* | -1 | -1
COc1ccc(Cl)cc1S(=O)(=O)N(C)CC(=O)NCc1ccccn1 | -2 | -2 | 0 | 0 | 0 | 0
O=c1[nH]cnc(O)c1C(c1ccc2c(c1)OCO2)c1c(O)nc[nH]c1=O | 16 | -1 | 7 | 28* | -1 | 0
COc1ccc(N2C(=O)[C@@H]3[C@H](C2=O)[C@H]2C=CC=NN2[C@@H]3C(=O)Nc2ccc(Cl)cc2)cc1 | 3 | -2 | 29* | 6 | 0 | 0
CCN(CC)S(=O)(=O)c1cc(C(=O)OC(C)C(=O)NCc2ccco2)ccc1C (centres undefined) | 8 | -2 | 6 | / | 0 | -2
O=C(C1CCCCC1)N1C[C@@H](O)[C@H](n2cc(-c3ccc(F)cc3)nn2)C[C@@H]1c1ccccc1 | / | 0 | 16 | / | -1 | /
CC(=O)Nc1cccc(NC(=O)CSc2ncc(C(=O)Nc3ccc(F)cc3)c(=O)n2C)c1 | 8 | 1 | 25 | / | 0 | -7
COc1ccc(-n2cc(CN(C)CCO)c(-c3cccc(F)c3)n2)cc1 | 21 | 0 | 3 | 24* | 0 | 1
CCOC(=O)c1ccc(NC(=O)N2CCOCC2)cc1 | -8 | -2 | -1 | 6 | 0 | 0
Cc1cc(C)c2c(=O)n(CC(=O)N3CCC(N4CCCCC4)CC3)sc2n1 | 3 | -1 | -3 | 3 | -1 | 0
CCCNC(=O)c1nnsc1S(=O)(=O)c1ccc(Cl)cc1 | 39 | -1 | 17 | 104* | -1 | /
CCOC(=O)c1ccccc1NC(=O)C1CSC2(C)CCC(=O)N12 (centres undefined) | 5 | -1 | 2 | 0 | 0 | 0
SMILES | NLRP3 yeast inh | MC4R ag barr | MC4R antag cAMP | NALP1 yeast inh | Tb MetRS inh | A1 inh
Cc1ccc(OCC(=O)N/N=C/c2cn[nH]c2-c2ccc(Cl)c(Cl)c2)cc1 | 14 | 8.7* | 15 | 6 | 0 | 0
CC1=CC(=O)C=CC1(C)C(Cl)Cl (centres undefined) | 15 | -2 | 3 | 23* | -1 | 0
CC(Oc1ccc(Br)cc1)C(=O)N(C)CC(=O)Nc1ccc(N2CCOCC2)cc1 (centres undefined) | -7 | -2 | 13 | / | 0 | 1
O=C(Nc1cccc(C(=O)N2CCOCC2)c1)c1ccccc1Cl | 3 | -3 | 1 | 9 | -1 | 0
COc1ccc(C2CC(c3ccc4ccccc4c3)=NN2C(=O)CNC2CCCCC2)cc1 (centres undefined) | 24 | 8.5* | 2 | 13 | 0 | -1
CC(C)(C)c1ccc(OCc2ccc(C(=O)N/N=C/c3ccc([N+](=O)[O-])cc3)o2)cc1 | 15 | 9.1* | 11 | -2 | -1 | 0
Cc1noc(C)c1CSCC(=O)N(C)CC(=O)Nc1ccc(Cl)c(C(F)(F)F)c1 | -1 | -1 | 4 | / | 0 | 0
Cc1ccc(S(=O)(=O)N/N=C/c2c[nH]c3ccccc23)cc1 | 5 | -4 | 1 | 26* | 0 | 1
CCCCn1c(/C=C/c2ccco2)nc2ccccc21 | 8 | 1 | 10 | 55* | 0 | 0
O=C(Nc1ncc([N+](=O)[O-])s1)c1ccccc1Br | 15 | -1 | 17 | 8 | -1 | 0
COC(=O)c1ccc2c(c1)C(C)(C)C(/C=C/c1ccc(O)cc1)=[N+]2C | 25 | -6 | -3 | 52* | -1 | 10*
Cc1ccc(C(=O)OCC(=O)NCc2ccco2)cc1 | 20 | -1 | 6 | 41* | 0 | 0
O=C(Nc1ccc(Cl)cc1)ON=C1CCCC1 | 14 | -3 | 14 | 94* | -1 | 0
Cc1cc(=O)[nH]c(SCCCOc2ccc(F)cc2)n1 | 10 | -1 | 3 | 41* | 0 | /
COc1ccccc1-c1n[nH]c(=S)o1 | 3 | -2 | 21 | 2 | 0 | 1
CC1Oc2ccccc2N(Cc2ccccc2F)C1=O (centres undefined) | -74 | / | / | -2 | / | -1
COc1cc(C2SCC(=O)N2c2c(C)n(C)n(-c3ccccc3)c2=O)ccc1O (centres undefined) | 4 | 0 | -2 | 38* | 0 | -1
Nc1nc2n(n1)C(c1ccco1)CC(c1ccc(Cl)cc1)N2 (centres undefined) | 18 | -1 | 1 | 10 | 1 | -2
CSc1cccc(NC(=O)C(=O)NCc2ccccc2)c1 | 1 | 8.7* | -4 | -19 | -1 | -1
CC(c1ccccc1)N1CC(C(=O)Nc2ccc(F)cc2)CC1=O (centres undefined) | 3 | 0 | 16 | / | 0 | 0
C[C@H](CO)N1C[C@H](C)[C@H](CN(C)C(=O)c2ccccc2)OCc2cnnn2CCCC1=O | / | 1 | 12 | / | 0 | /
CCN(CC)c1ccc(/C=C2/SC(=O)N(C(C)C)C2=O)o1 | / | -1 | 7 | 58* | 0 | /
